Experimental data: ChEMBL document CHEMBL2016531, “Identification of NAE Inhibitors Exhibiting Potent Activity in Leukemia Cells: Exploring the Structural Determinants of NAE Specificity” (ACS Med Chem Lett, 2011)
Activity calls are given as the source filed them. No cut-off for these calls is given here.

Experiments:
Homo sapiens [1] = species on record: Homo sapiens; test: Inhibition of human recombinant NAE assessed as inhibition of NEDD8-UbcH12 complex formation at 1 nM after 1.5 hrs by Western blot analysis
Outline: (§1)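 Cell-free gel assay. Purified human recombinant E1 incubated with its matching Ub/Ubl and E2 in 50 mM HEPES pH 7.4, 5 mM MgCl2, 1–20 μM ATP. Inhibitor at 0, 0.001, 0.01, 0.1, 1 or 10 μM, 1.5 h at room temperature. Products resolved by SDS-PAGE, immunoblotted and detected by ECL; densitometry used for semiquantitation.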

Homo sapiens [2] = species on record: Homo sapiens; test: Inhibition of human recombinant NAE assessed as inhibition of NEDD8-UbcH12 complex formation at >10 nM after 1.5 hrs by Western blot analysis; outline: as §1
K562 = test: Antiproliferative activity against human K562 cells after 72 hrs by CellTiter-Glo assay; assay type: functional, cell-based; settings: K562, 72 h
Outline: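 K562 leukemia cells exposed to increasing concentrations for 72 h; growth and viability read by CellTiter-Glo luminescence.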

Homo sapiens [3] = species on record: Homo sapiens; test: Inhibition of human recombinant UAE assessed as inhibition of UbcH6-Ub complex formation at 0.001 to 10 uM after 1.5 hrs by Western blot analysis; outline: as §1
[4] = molecular target: Ubiquitin-like modifier-activating enzyme 5 (Homo sapiens) (UniProt Q9GZZ9); test: Inhibition of human recombinant UBA5 assessed as inhibition of […]-UFM1 complex formation at 10 uM after 1.5 hrs by Western blot analysis; outline: as §1
Chain of Ubiquitin-like modifier-activating enzyme 5 (Homo sapiens) (Q9GZZ9 whole entry): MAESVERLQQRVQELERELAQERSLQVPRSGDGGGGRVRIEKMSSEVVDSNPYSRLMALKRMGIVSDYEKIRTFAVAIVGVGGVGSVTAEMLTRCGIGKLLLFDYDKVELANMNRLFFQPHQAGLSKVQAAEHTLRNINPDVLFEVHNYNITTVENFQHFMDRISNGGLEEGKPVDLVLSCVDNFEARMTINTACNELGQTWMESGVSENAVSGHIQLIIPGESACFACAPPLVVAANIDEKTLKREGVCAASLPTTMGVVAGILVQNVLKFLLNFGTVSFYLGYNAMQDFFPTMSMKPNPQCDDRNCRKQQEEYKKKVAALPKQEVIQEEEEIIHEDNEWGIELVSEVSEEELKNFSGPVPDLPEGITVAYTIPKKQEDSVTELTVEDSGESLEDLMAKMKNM

Homo sapiens [5] = species on record: Homo sapiens; test: Inhibition of human recombinant NAE assessed as inhibition of NEDD8-UbcH12 complex formation at 10 nM after 1.5 hrs by Western blot analysis; outline: as §1
[6] = molecular target: SUMO-activating enzyme (Homo sapiens) (UniProt Q9UBE0+Q9UBT2); test: Inhibition of human recombinant SAE1/2 assessed as inhibition of SUMO1-UbcH9 complex formation at 0.001 to 10 uM after 1.5 hrs by Western blot analysis; assay type: protein-complex assay; outline: as §1
Homo sapiens [7] = species on record: Homo sapiens; test: Inhibition of human recombinant NAE assessed as inhibition of NEDD8-UbcH12 complex formation at 0.001 to 10 uM after 1.5 hrs by Western blot analysis; outline: as §1
Homo sapiens [8] = species on record: Homo sapiens; test: Inhibition of human recombinant NAE assessed as inhibition of NEDD8-UbcH12 complex formation at <10 nM after 1.5 hrs by Western blot analysis; outline: as §1

Compound	inhibition (Homo sapiens [1])	inhibition (Homo sapiens [2])	EC50 (K562) [nM]	inhibition (Homo sapiens [3])	inhibition [4]	inhibition (Homo sapiens [5])	inhibition [6]	inhibition (Homo sapiens [7])	inhibition (Homo sapiens [8])
CCCCNc1ncnc2c1ncn2[C@@H]1O[C@H](COS(N)(=O)=O)[C@@H](O)[C@H]1O	< 58%	Active	–	–	–	–	–	–	–
COCCNc1ncnc2c1ncn2[C@@H]1O[C@H](COS(N)(=O)=O)[C@@H](O)[C@H]1O	–	–	> 1000	–	–	–	–	–	–
CCC(C)Nc1ncnc2c1ncn2[C@@H]1O[C@H](COS(N)(=O)=O)[C@@H](O)[C@H]1O (stereo partly drawn)	–	–	> 1000	Active	inactive	< 25%	Active	Active	–
CC(C)(C)CC(C)(C)Nc1ncnc2c1ncn2[C@@H]1O[C@H](COS(N)(=O)=O)[C@@H](O)[C@H]1O	–	–	> 1000	Active	inactive	inactive	Active	Active	–
NS(=O)(=O)OC[C@H]1O[C@@H](n2cnc3c(Nc4ccccc4)ncnc32)[C@H](O)[C@@H]1O	–	–	–	Active	inactive	–	Active	Active	–
NS(=O)(=O)OC[C@H]1O[C@@H](n2cnc3c(NC4CCCCCCC4)ncnc32)[C@H](O)[C@@H]1O	–	–	380	–	–	–	–	–	–
CN(Cc1ccco1)c1ncnc2c1ncn2[C@@H]1O[C@H](COS(N)(=O)=O)[C@@H](O)[C@H]1O	–	Active	> 1000	Active	inactive	–	Active	Active	inactive
NS(=O)(=O)OC[C@H]1O[C@@H](n2cnc3c(NCCCn4ccnc4)ncnc32)[C@H](O)[C@@H]1O	–	–	–	Active	inactive	–	Active	Active	–
CC(C)CC(C)Nc1ncnc2c1ncn2[C@@H]1O[C@H](COS(N)(=O)=O)[C@@H](O)[C@H]1O (stereo partly drawn)	–	–	–	Active	inactive	–	Active	Active	–
NS(=O)(=O)OC[C@H]1O[C@@H](n2cnc3c(NCC4COCCOCCOCCOCCO4)ncnc32)[C@H](O)[C@@H]1O (stereo partly drawn)	–	–	> 1000	Active	inactive	–	Active	Active	–
CCN(CC)c1ncnc2c1ncn2[C@@H]1O[C@H](COS(N)(=O)=O)[C@@H](O)[C@H]1O	–	–	–	Active	inactive	–	Active	Active	inactive
CCCNc1ncnc2c1ncn2[C@@H]1O[C@H](COS(N)(=O)=O)[C@@H](O)[C@H]1O	inactive	–	–	Active	inactive	< 63%	Active	Active	–
CCCCCC(C)Nc1ncnc2c1ncn2[C@@H]1O[C@H](COS(N)(=O)=O)[C@@H](O)[C@H]1O (stereo partly drawn)	–	–	203	Active	inactive	–	Active	Active	–
NS(=O)(=O)OC[C@H]1O[C@@H](n2cnc3c(NCc4ccoc4)ncnc32)[C@H](O)[C@@H]1O	–	Active	–	–	–	100%	–	–	–
NS(=O)(=O)OC[C@H]1O[C@@H](n2cnc3c(N4CCOCC4)ncnc32)[C@H](O)[C@@H]1O	–	–	–	–	–	–	–	–	inactive
NS(=O)(=O)OC[C@H]1O[C@@H](n2cnc3c(N4CCC5CCCCC5C4)ncnc32)[C@H](O)[C@@H]1O (stereo partly drawn)	–	–	> 1000	Active	inactive	–	Active	Active	inactive

Compound	inhibition (Homo sapiens [1])	inhibition (Homo sapiens [2])	EC50 (K562) [nM]	inhibition (Homo sapiens [3])	inhibition [4]	inhibition (Homo sapiens [5])	inhibition [6]	inhibition (Homo sapiens [7])	inhibition (Homo sapiens [8])
CNc1ncnc2c1ncn2[C@@H]1O[C@H](COS(N)(=O)=O)[C@@H](O)[C@H]1O	inactive	–	–	–	–	< 76%	–	–	–
CN(Cc1ccccc1)c1ncnc2c1ncn2[C@@H]1O[C@H](COS(N)(=O)=O)[C@@H](O)[C@H]1O	–	–	–	–	–	–	–	–	inactive
NS(=O)(=O)OC[C@@H]1C[C@@H](n2ccc3c(N[C@H]4CCc5ccccc54)ncnc32)C[C@@H]1O [PEVONEDISTAT]	–	–	108	Active	inactive	–	Active	Active	–
CC(C)Nc1ncnc2c1ncn2[C@@H]1O[C@H](COS(N)(=O)=O)[C@@H](O)[C@H]1O	–	Active	–	Active	inactive	–	Active	Active	–
CCCCCNc1ncnc2c1ncn2[C@@H]1O[C@H](COS(N)(=O)=O)[C@@H](O)[C@H]1O	< 62%	–	181	–	–	–	–	–	–
NS(=O)(=O)OC[C@H]1O[C@@H](n2cnc3c(NCCc4cccs4)ncnc32)[C@H](O)[C@@H]1O	–	–	559	Active	inactive	–	Active	Active	–
Nc1ncnc2c1ncn2[C@@H]1O[C@H](COS(N)(=O)=O)[C@@H](O)[C@H]1O	< 16%	–	–	–	–	–	–	–	–
CCCCN(C)c1ncnc2c1ncn2[C@@H]1O[C@H](COS(N)(=O)=O)[C@@H](O)[C@H]1O	–	Active	–	–	–	–	–	–	inactive
CCCCCCCNc1ncnc2c1ncn2[C@@H]1O[C@H](COS(N)(=O)=O)[C@@H](O)[C@H]1O	inactive	–	132	Active	inactive	–	Active	Active	–
CCCCN(CCCC)c1ncnc2c1ncn2[C@@H]1O[C@H](COS(N)(=O)=O)[C@@H](O)[C@H]1O	–	–	–	Active	inactive	–	Active	Active	inactive
NS(=O)(=O)OC[C@H]1O[C@@H](n2cnc3c(NCc4cccs4)ncnc32)[C@H](O)[C@@H]1O	–	–	114	Active	inactive	100%	Active	Active	–
CCN(c1ncnc2c1ncn2[C@@H]1O[C@H](COS(N)(=O)=O)[C@@H](O)[C@H]1O)C(C)C	–	Active	–	–	–	–	–	–	inactive
NS(=O)(=O)OC[C@H]1O[C@@H](n2cnc3c(NCC4CCCO4)ncnc32)[C@H](O)[C@@H]1O (stereo partly drawn)	–	–	> 1000	Active	inactive	–	Active	Active	–
NS(=O)(=O)OC[C@H]1O[C@@H](n2cnc3c(N[C@@H]4C[C@H]5CCC4C5)ncnc32)[C@H](O)[C@@H]1O	–	–	–	Active	inactive	–	Active	Active	–
CC(C)(C)CCNc1ncnc2c1ncn2[C@@H]1O[C@H](COS(N)(=O)=O)[C@@H](O)[C@H]1O	–	–	929	Active	inactive	< 29%	Active	Active	–
CCCCN(CC)c1ncnc2c1ncn2[C@@H]1O[C@H](COS(N)(=O)=O)[C@@H](O)[C@H]1O	–	–	–	–	–	–	–	–	inactive
